We go through 12 compounds from ChEMBL document CHEMBL1148613, “Synthesis and biological evaluation of novel phenylcarbazoles as potential anticancer agents” (J Med Chem, 2006).

The structures appear in SMILES notation.

A short description of assay [1]: Inhibitory activity against CDK1/Cyclin B from starfish oocytes. Particulars: oocyte. Also on record: species or system Marthasterias glacialis. The method in brief: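 Starfish oocyte (M phase) CDK1/cyclin B, affinity-purified on p9CKShs1-sepharose. Buffer C (25 mM Mops pH 7.2, β-glycerophosphate, p-nitrophenyl phosphate, EGTA, 15 mM MgCl2, DTT, vanadate, phenyl phosphate), 1 mg/mL histone H1, 15 µM [γ-33P]ATP, 10 min at 30 °C. Read by P81 phosphocellulose binding, washing and scintillation counting; activity as percent of uninhibited control, DMSO controls.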

The subject of the next assay is CEM/C2. The assay can be described thus: Cytotoxicity against camptothecin-resistant human leukemic CEMC2 cell line. The class given is functional, cell-based. In a few lines:
(§1)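 Human leukemia cells (CEM, or topoisomerase I-deficient CEM/C2) grown at 37 °C, 5% CO2 in RPMI 1640 with 10% FBS, glucose, HEPES, pyruvate and antibiotics. 2 × 10^4 exponentially growing cells seeded with graded drug concentrations, 72 h at 37 °C. Tetrazolium dye (CellTiter 96 aqueous one-solution) added for a further 2 h, absorbance read at 492 nm; IC50 reported.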

Assay [2] concerns the target Cyclin-dependent kinase 5/CDK5 activator 1 (Homo sapiens, UniProt Q00535). As to the kind of experiment: Inhibitory activity against CDK5/p25. The class given is protein-complex assay. The method in brief: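 Recombinant mammalian CDK5 and p25, expressed in E. coli as GST fusions, glutathione-agarose purified and mixed in equal amounts. Assayed in buffer C pH 7.2 with 1 mg/mL histone H1 and 15 µM [γ-33P]ATP, 10 min at 30 °C. P81 filter binding and scintillation counting; activity as percent of maximal activity without inhibitor.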

The subject of a further assay is CCRF-CEM. The assay can be described thus: Cytotoxicity against human leukemic CEM cell line. The class given is functional, cell-based. The method in brief: as §1
Assay [3] has as its target Glycogen synthase kinase-3 (Homo sapiens, UniProt P49840+P49841). As to the kind of experiment: Inhibitory activity against GSK3 from porcine brain. The note with it: target entry is the homologue from another species. The arrangement: species or system Sus scrofa. In a few lines: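 GSK-3α/β purified from porcine brain on immobilized axin, diluted 1/100 in BSA/DTT. Buffer A (25 mM Tris-HCl pH 7.5, 10 mM MgCl2, EGTA, DTT, 50 µg/mL heparin), GS-1 peptide substrate (5 µL of 40 µM), 15 µM [γ-33P]ATP, 30 min at 30 °C. P81 phosphocellulose filters washed in dilute phosphoric acid and counted; activity relative to no-inhibitor control.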

Chain of Cyclin-dependent kinase 5/CDK5 activator 1 (Q00535 whole entry, the tested form may be a part): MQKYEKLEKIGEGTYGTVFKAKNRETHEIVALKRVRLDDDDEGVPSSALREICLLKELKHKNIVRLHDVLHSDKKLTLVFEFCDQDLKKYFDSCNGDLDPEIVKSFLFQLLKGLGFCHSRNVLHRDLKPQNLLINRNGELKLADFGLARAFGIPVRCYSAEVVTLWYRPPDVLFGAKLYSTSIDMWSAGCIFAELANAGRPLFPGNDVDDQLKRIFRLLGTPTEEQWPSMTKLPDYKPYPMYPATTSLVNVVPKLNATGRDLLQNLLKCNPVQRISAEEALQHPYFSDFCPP
Chain of Cyclin-dependent kinase 5/CDK5 activator 1 (Q15078 whole entry, further chain, the tested form may be a part): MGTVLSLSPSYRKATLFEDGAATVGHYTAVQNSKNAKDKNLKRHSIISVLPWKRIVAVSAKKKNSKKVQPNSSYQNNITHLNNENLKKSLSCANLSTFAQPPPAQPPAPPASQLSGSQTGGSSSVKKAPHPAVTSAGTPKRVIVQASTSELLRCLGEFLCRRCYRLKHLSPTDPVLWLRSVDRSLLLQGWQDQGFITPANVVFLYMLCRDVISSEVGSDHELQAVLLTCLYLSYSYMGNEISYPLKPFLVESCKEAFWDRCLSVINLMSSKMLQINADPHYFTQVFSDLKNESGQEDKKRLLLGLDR

By IC50 is commonly meant the concentration that inhibits the measured activity by half. A lower IC50 goes with greater potency in that assay. With `CN1C(=O)c2c(c3c4cc(O)ccc4[nH]c3c3ccccc23)C1=O`, the IC50 is greater than 10 µM in assay [1], 4.17 µM with CEM/C2, greater than 10 µM in assay [2] and 1.64 µM with CCRF-CEM.
For the compound `CN1C(=O)c2c(c3c4ccccc4[nH]c3c3ccccc23)C1=O`, the IC50 in assay [1] is greater than 10 µM; in the assay with CEM/C2, greater than 100 µM; in assay [2], greater than 10 µM; in the assay on CCRF-CEM it was greater than 100 µM.
Turning to `O=C1c2c(c3c4cc(O)ccc4[nH]c3c3ccccc23)C(=O)N1CCc1c[nH]cn1`, the IC50 is greater than 10 µM in assay [1], 1.9 µM in the assay with CEM/C2, greater than 10 µM in assay [2] and 0.715 µM in the assay with CCRF-CEM.
For `O=C1OC(=O)c2c1c1ccccc1c1[nH]c3ccccc3c21`, the IC50 is greater than 10 µM in assay [1], greater than 50 µM in the assay on CEM/C2, greater than 10 µM in assay [2] and greater than 25 µM with CCRF-CEM.
On to `O=C1NC(=O)c2c1c1ccccc1c1[nH]c3ccc(O)cc3c21`, for which the IC50 was 0.58 µM in assay [1]; greater than 25 µM with CEM/C2; 0.25 µM in assay [2]; greater than 25 µM in the assay on CCRF-CEM; 0.46 µM in assay [3].
For `O=C1c2c(c3c4ccccc4[nH]c3c3ccccc23)C(=O)N1C(CO)CO`, the IC50 in assay [1] is greater than 10 µM; with CEM/C2 it was 4.95 µM; in assay [2] it was greater than 10 µM; in the assay on CCRF-CEM, 3.71 µM.
Take `O=C1NC(=O)c2c1c1ccccc1c1[nH]c3ccccc3c21`: the IC50 is 80 µM in assay [1]; greater than 100 µM in the assay on CEM/C2; 8.5 µM in assay [2]; greater than 100 µM in the assay on CCRF-CEM; 20 µM in assay [3].
Turning to `CN(C)CCN1C(=O)c2c(c3c4cc(O)ccc4[nH]c3c3ccccc23)C1=O`, the IC50 in assay [1] was greater than 10 µM; in the assay on CEM/C2, 0.0187 µM; in assay [2], greater than 10 µM; in the assay with CCRF-CEM it was 0.0122 µM.
Consider `CN(C)CCN1C(=O)c2c(c3c4ccccc4[nH]c3c3ccccc23)C1=O`, for which the IC50 in assay [1] was greater than 10 µM; in the assay on CEM/C2, 0.335 µM; in assay [2] it was greater than 10 µM; in the assay with CCRF-CEM, 0.11 µM.
Regarding `O=C1c2c(c3c4cc(O)ccc4[nH]c3c3ccccc23)C(=O)N1C(CO)CO`, the IC50 in assay [1] is greater than 10 µM; in the assay with CEM/C2, 4.96 µM; in assay [2] it was greater than 10 µM; in the assay with CCRF-CEM, 2.84 µM.
As for `O=C1OC(=O)c2c1c1ccccc1c1[nH]c3ccc(O)cc3c21`, the IC50 in assay [1] is greater than 10 µM; with CEM/C2, 32.3 µM; in assay [2], greater than 10 µM; with CCRF-CEM, 14.7 µM.
In the case of `O=C1c2c(c3c4ccccc4[nH]c3c3ccccc23)C(=O)N1CCc1c[nH]cn1`, the 50% inhibitory concentration (IC50) in assay [1] was greater than 10 µM; in the assay with CEM/C2, 2.92 µM; in assay [2], greater than 10 µM; in the assay on CCRF-CEM, 1.58 µM.
